Source: ChEMBL document CHEMBL5058577, “EUbOPEN Chemogenomics Library 2 (Multiplex)” (2022)

Tested on: U2OS
Assay: Multiplex assay against U2OS
Format: toxicity, cell-based
Settings: human
Method in brief: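 Imaging took place on a CQ1 microscope at 37°C and 5% CO2 once compound had been added to live cells stained at seeding with Hoechst33342, BioTracker Green Microtubule Cytoskeleton Dye, MitoTracker Red and Annexin V Alexa Fluor 680. CellPathfinder machine-learning gating classed cells as Hoechst high-intensity objects or normal cells, classed normal cells as having healthy, pyknosed or fragmented nuclei, and classed pyknosed cells as mitotic or apoptotic. Tubulin, mitochondrial-mass and membrane-permeability phenotypes are per cents of the healthy-nucleus cells.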

[1] = 12 h, 1 µM, compound concentration 1 uM, replicate 1
[2] = 12 h, 1 µM, compound concentration 1 uM, replicate 2
[3] = 12 h, 10 µM, compound concentration 10 uM, replicate 1
[4] = 12 h, 10 µM, compound concentration 10 uM, replicate 2
[5] = 24 h, 1 µM, compound concentration 1 uM, replicate 1
[6] = 24 h, 1 µM, compound concentration 1 uM, replicate 2
[7] = 24 h, 10 µM, compound concentration 10 uM, replicate 1
[8] = 24 h, 10 µM, compound concentration 10 uM, replicate 2
[9] = 48 h, 1 µM, compound concentration 1 uM, replicate 1
[10] = 48 h, 1 µM, compound concentration 1 uM, replicate 2
[11] = 48 h, 10 µM, compound concentration 10 uM, replicate 1
[12] = 48 h, 10 µM, compound concentration 10 uM, replicate 2

In the case of `O=S(=O)(c1ccccc1)c1cnc2c(N3CCNCC3)cccc2c1` [INTEPIRDINE], the “Population Apoptotic (%)” value [1] is reported as 76%, the “Population Fragmented Nuclei (%)” value [1] is reported as 23% and the “Population Healthy Nuclei (%)” value [1] is reported as 68%. For the same compound, the “Population Hoechst High Intensity Objects (%)” value [1] was 1%, the “Population Membrane Permeable-Phenotype (%)” value [1] was 6% and the “Population Mitochondria Different-Phenotype (%)” value [1] was 3%. For the same compound, the “Population Mitotic Cells (%)” value [1] was 23%, the “Population Normal (%)” value [1] was 98% and the “Population Pyknosed Nuclei (%)” value [1] was 7%. The “Population Tubulin-Different-Phenotype (%)” value [1] was 4%, the “Total Cell Count” value [1] was 267 and the “Population Apoptotic (%)” value [2] was 70%. The “Population Fragmented Nuclei (%)” value [2] was 17%, the “Population Healthy Nuclei (%)” value [2] was 71% and the “Population Hoechst High Intensity Objects (%)” value [2] was 0%. The “Population Membrane Permeable-Phenotype (%)” value [2] was 7%, the “Population Mitochondria Different-Phenotype (%)” value [2] was 6% and the “Population Mitotic Cells (%)” value [2] was 30%. The “Population Normal (%)” value [2] was 100%, the “Population Pyknosed Nuclei (%)” value [2] was 11% and the “Population Tubulin-Different-Phenotype (%)” value [2] was 7%. For the same compound, the “Total Cell Count” value [2] was 88, the “Population Apoptotic (%)” value [3] was 58% and the “Population Fragmented Nuclei (%)” value [3] was 25%. The “Population Healthy Nuclei (%)” value [3] was 61%, the “Population Hoechst High Intensity Objects (%)” value [3] was 3% and the “Population Membrane Permeable-Phenotype (%)” value [3] was 23%. The “Population Mitochondria Different-Phenotype (%)” value [3] was 11%, the “Population Mitotic Cells (%)” value [3] was 41% and the “Population Normal (%)” value [3] was 96%. For the same compound, the “Population Pyknosed Nuclei (%)” value [3] was 12%, the “Population Tubulin-Different-Phenotype (%)” value [3] was 14% and the “Total Cell Count” value [3] was 204. For the same compound, the “Population Apoptotic (%)” value [4] was 85%, the “Population Fragmented Nuclei (%)” value [4] was 10% and the “Population Healthy Nuclei (%)” value [4] was 79%. The “Population Hoechst High Intensity Objects (%)” value [4] was 2%, the “Population Membrane Permeable-Phenotype (%)” value [4] was 12% and the “Population Mitochondria Different-Phenotype (%)” value [4] was 13%. The “Population Mitotic Cells (%)” value [4] was 14%, the “Population Normal (%)” value [4] was 97% and the “Population Pyknosed Nuclei (%)” value [4] was 10%. The “Population Tubulin-Different-Phenotype (%)” value [4] was 10%, the “Total Cell Count” value [4] was 139 and the “Population Apoptotic (%)” value [5] was 80%. For the same compound, the “Population Fragmented Nuclei (%)” value [5] was 22%, the “Population Healthy Nuclei (%)” value [5] was 67% and the “Population Hoechst High Intensity Objects (%)” value [5] was 2%. For the same compound, the “Population Membrane Permeable-Phenotype (%)” value [5] was 7%, the “Population Mitochondria Different-Phenotype (%)” value [5] was 2% and the “Population Mitotic Cells (%)” value [5] was 19%. For the same compound, the “Population Normal (%)” value [5] was 97%, the “Population Pyknosed Nuclei (%)” value [5] was 9% and the “Population Tubulin-Different-Phenotype (%)” value [5] was 4%. For the same compound, the “Total Cell Count” value [5] was 319, the “Population Apoptotic (%)” value [6] was 69% and the “Population Fragmented Nuclei (%)” value [6] was 14%. For the same compound, the “Population Healthy Nuclei (%)” value [6] was 73%, the “Population Hoechst High Intensity Objects (%)” value [6] was 0% and the “Population Membrane Permeable-Phenotype (%)” value [6] was 3%. The “Population Mitochondria Different-Phenotype (%)” value [6] was 3%, the “Population Mitotic Cells (%)” value [6] was 30% and the “Population Normal (%)” value [6] was 99%. The “Population Pyknosed Nuclei (%)” value [6] was 12%, the “Population Tubulin-Different-Phenotype (%)” value [6] was 1% and the “Total Cell Count” value [6] was 108. For the same compound, the “Population Apoptotic (%)” value [7] was 72%, the “Population Fragmented Nuclei (%)” value [7] was 23% and the “Population Healthy Nuclei (%)” value [7] was 60%. For the same compound, the “Population Hoechst High Intensity Objects (%)” value [7] was 3%, the “Population Membrane Permeable-Phenotype (%)” value [7] was 17% and the “Population Mitochondria Different-Phenotype (%)” value [7] was 14%. For the same compound, the “Population Mitotic Cells (%)” value [7] was 27%, the “Population Normal (%)” value [7] was 96% and the “Population Pyknosed Nuclei (%)” value [7] was 16%. The “Population Tubulin-Different-Phenotype (%)” value [7] was 10%, the “Total Cell Count” value [7] was 233 and the “Population Apoptotic (%)” value [8] was 77%. For the same compound, the “Population Fragmented Nuclei (%)” value [8] was 10%, the “Population Healthy Nuclei (%)” value [8] was 77% and the “Population Hoechst High Intensity Objects (%)” value [8] was 0%. For the same compound, the “Population Membrane Permeable-Phenotype (%)” value [8] was 10%, the “Population Mitochondria Different-Phenotype (%)” value [8] was 17% and the “Population Mitotic Cells (%)” value [8] was 22%. The “Population Normal (%)” value [8] was 99%, the “Population Pyknosed Nuclei (%)” value [8] was 11% and the “Population Tubulin-Different-Phenotype (%)” value [8] was 6%. For the same compound, the “Total Cell Count” value [8] was 156, the “Population Apoptotic (%)” value [9] was 89% and the “Population Fragmented Nuclei (%)” value [9] was 15%. The “Population Healthy Nuclei (%)” value [9] was 70%, the “Population Hoechst High Intensity Objects (%)” value [9] was 3% and the “Population Membrane Permeable-Phenotype (%)” value [9] was 6%. The “Population Mitochondria Different-Phenotype (%)” value [9] was 4%, the “Population Mitotic Cells (%)” value [9] was 10% and the “Population Normal (%)” value [9] was 96%. For the same compound, the “Population Pyknosed Nuclei (%)” value [9] was 14%, the “Population Tubulin-Different-Phenotype (%)” value [9] was 4% and the “Total Cell Count” value [9] was 416. The “Population Apoptotic (%)” value [10] was 76%, the “Population Fragmented Nuclei (%)” value [10] was 13% and the “Population Healthy Nuclei (%)” value [10] was 68%. For the same compound, the “Population Membrane Permeable-Phenotype (%)” value [10] was 3%, the “Population Mitochondria Different-Phenotype (%)” value [10] was 2% and the “Population Mitotic Cells (%)” value [10] was 23%. The “Population Pyknosed Nuclei (%)” value [10] was 18%, the “Population Tubulin-Different-Phenotype (%)” value [10] was 2% and the “Total Cell Count” value [10] was 148. For the same compound, the “Population Apoptotic (%)” value [11] was 78%, the “Population Fragmented Nuclei (%)” value [11] was 22% and the “Population Healthy Nuclei (%)” value [11] was 59%. The “Population Hoechst High Intensity Objects (%)” value [11] was 4%, the “Population Membrane Permeable-Phenotype (%)” value [11] was 15% and the “Population Mitochondria Different-Phenotype (%)” value [11] was 7%. For the same compound, the “Population Mitotic Cells (%)” value [11] was 22%, the “Population Normal (%)” value [11] was 95% and the “Population Pyknosed Nuclei (%)” value [11] was 17%. The “Population Tubulin-Different-Phenotype (%)” value [11] was 6%, the “Total Cell Count” value [11] was 302 and the “Population Apoptotic (%)” value [12] was 95%. For the same compound, the “Population Fragmented Nuclei (%)” value [12] was 13%, the “Population Healthy Nuclei (%)” value [12] was 75% and the “Population Hoechst High Intensity Objects (%)” value [12] was 2%. The “Population Membrane Permeable-Phenotype (%)” value [12] was 10%, the “Population Mitochondria Different-Phenotype (%)” value [12] was 12% and the “Population Mitotic Cells (%)” value [12] was 4%. For the same compound, the “Population Normal (%)” value [12] was 97%, the “Population Pyknosed Nuclei (%)” value [12] was 11% and the “Population Tubulin-Different-Phenotype (%)” value [12] was 4%. For the same compound, the “Total Cell Count” value [12] was 201.
